The text below walks through data of ChEMBL document CHEMBL4371092, “3,4- seco-Norclerodane Diterpenoids from the Roots of Polyalthia laui” (J Nat Prod, 2019).

The subject of one data set is HeLa. Put plainly: Cytotoxicity against human HeLa cells after 72 hrs by MTT assay. It is filed as cell-based. Summed up:
(§1)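 Human tumour lines MCF7 (breast), HeLa (cervical carcinoma) and A549 (lung adenocarcinoma) were tested by MTT assay for cytotoxicity, with doxorubicin as the positive control.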

Data set [1] is described as follows: Cytotoxicity against human C8166 cells after 72 hrs by MTT assay. In kind it is cell-based. The method, boiled down:
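C8166 cells were tested for cytotoxicity by MTT assay, with CC50 defined as the 50% cytotoxic concentration.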
Background: Tetrazolium assays rely on reduction of a dye to a coloured formazan, in cell work by metabolically active cells.

For data set [2], the system named is Human immunodeficiency virus 1. Kind of data set: Antiviral activity against HIV1 3B infected in human MT4 cells assessed as reduction in virus-induced cytopathic effect by measuring number of syncytia after 3 days by inverted microscopic method. In kind it is functional, organism-based. The settings on record: Human immunodeficiency virus 1, 3B, MT4, 72 h. The method, boiled down:
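Anti-HIV-1 activity was scored as inhibition of viral cytopathic effect, and EC50 was taken as the 50% effective concentration. AZT (3′-azido-3′-deoxythymidine) was run as the positive control.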
Background: Protection from cytopathic effect is a common read-out in antiviral testing.

Another data set deals with MCF7. Kind of data set: Cytotoxicity against human MCF7 cells after 72 hrs by MTT assay. It is filed as cell-based. The following applies: MCF7, 72 h. Summed up:
as §1

A further data set concerns A549. Kind of data set: Cytotoxicity against human A549 cells after 72 hrs by MTT assay. It is filed as cell-based. The settings on record: A549, 72 h. The method, boiled down:
as §1

A short description of data set [3]: Therapeutic index, ratio of CC50 for human C8166 cells to EC50 for HIV1 3B infected in human MT4 cells. It is filed as toxicity, cell-based. The following applies: read-out: Ratio CC50/EC50. The method, boiled down: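 TI was computed as CC50/EC50. CC50 came from an MTT cytotoxicity assay on C8166 cells, and EC50 from inhibition of HIV-1 cytopathic effect, with AZT as the positive control.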

pEC50, pIC50: −log10 of the molar value.

Broadly, the pIC50 is −log10 of the IC50, conventionally taken in molar units. A low value points to a high IC50. For orientation: CC50 means the concentration at which the toxic effect on the cells reaches its halfway point. A high value points to lower toxicity to the cells. For orientation: pEC50 means the negative decadic logarithm of the EC50, by convention in mol/L. `CC1=CC(=O)C[C@@H]2[C@@](C)(CC/C(=C\C(=O)O)C(=O)O)[C@H](C)CC[C@@]12C`: the negative-log IC50 (pIC50) with HeLa, in the data set with MCF7 and in the data set on A549 was < 5.00 each time. Moreover, the half-maximal cytotoxic concentration (CC50) at 72 h in data set [1] is > 200 µM. Further, in data set [2], the negative logarithm of the EC50 (pEC50) was 4.45. In addition, the selectivity ratio in data set [3] was > 5.7.
Take `C/C(=C\C(=O)O)CC[C@@]1(C)[C@H](C)CC[C@]2(C)[C@@H]1CC[C@@H](O)[C@]2(C)O`: the pIC50 in the data set with HeLa, in the data set on MCF7 and with A549 was < 5.00 in each case. Besides, in data set [1], the CC50 at 72 h was > 200 µM. For the same compound, the pEC50 in data set [2] was 4.56. The selectivity ratio in data set [3] is > 7.3.
As to `CO[C@@H]1OC(=O)C=C1CC[C@@]1(C)[C@H](C)CC[C@@]2(C)C(C)=C(C=O)C[C@H]12`, the pIC50 with HeLa, with MCF7 and with A549 was < 5.00 in each case. Further, the cytotoxic concentration (CC50) at 72 h in data set [1] is > 200 µM. In data set [2], the negative-log EC50 (pEC50) is 4.77. In data set [3], the selectivity ratio is > 11.9.
Turning to `C[C@@H]1CC[C@@]2(C)C(C(=O)O)=CCC[C@@H]2[C@@]1(C)CC/C(=C\C(=O)O)C(=O)O`, the pIC50 in the data set on HeLa, with MCF7 and in the data set with A549 was < 5.00 throughout. For the same compound, the cytotoxic concentration (CC50) at 72 h in data set [1] was > 200 µM. Further, in data set [2], the pEC50 is 4.70. Moreover, the selectivity ratio in data set [3] is > 16.4.
In the case of `CC1=C(C(=O)O)C[C@@H]2[C@@](C)(CC/C(=C/C(=O)O)CO)[C@H](C)CC[C@@]12C`, the pIC50 in the data set on HeLa, in the data set on MCF7 and in the data set on A549 was < 5.00 in each case. Besides, the CC50 at 72 h in data set [1] was > 200 µM. Further, the pEC50 in data set [2] was 4.64. Further, the selectivity ratio in data set [3] was > 8.5.
In turn, `Cc1cn([C@H]2C[C@H](N=[N+]=[N-])[C@@H](CO)O2)c(=O)[nH]c1=O` [ZIDOVUDINE] displayed a cytotoxic concentration (CC50) at 72 h in data set [1] of 5230 µM. Also, in data set [2], the negative-log EC50 (pEC50) was 7.70. Moreover, the selectivity ratio in data set [3] turned out to be 338000.
Regarding `CC(=O)[C@]1(C)CC[C@@H](C)[C@](C)(CC/C(C)=C/C(=O)O)[C@H]1CC(=O)O`, the pIC50 in the data set on HeLa, in the data set on MCF7 and in the data set with A549 was < 5.00 throughout. In data set [1], the CC50 at 72 h was > 200 µM. In addition, the pEC50 in data set [2] was 4.91. Further, the selectivity ratio in data set [3] was > 16.4.
